A selection: hits, their analogues and other compounds. The true share with any hit is near 6.4%.
Lung fibro prol: antiproliferative effect on LL 47 fibroblasts – human, LL 47 cells, CellTiter-Glo luminescence, primary screen; LL 47 human lung fibroblast viability, ATP luminescence; hits give low values; viability, % at 10 µM; 85,000 compounds, 1.1% hits; AID 719, 2007;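 active = viability at or below 50% in the single dose screen; inactive = viability above 50%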;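 also: compound exposure lasted 72 h before the ATP readout; 100% = median luminescence of untreated cell-only wells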
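Assay system: human lung fibroblast line LL 47, low passage. Input: 1,150 fibroblasts seeded per well. Times: overnight cell rest, 72 h compound treatment at 37 °C. Evaluation: % viability of median cell-only signal. Technique: luminescent ATP detection, CellTiter-Glo. Control set: cell-only wells, no compound.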
HUVEC inhibit: inhibitors of HUVEC proliferation, primary screen, cell-based, 384-well. CellTiter-Glo luminescence, 72 h; hits give low values. viability, % at 10 µM (by protocol). AID 648, 2007. 86,000 compounds, 1.1% hits;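 active = viability at or below 30%; inactive = viability above 30%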;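 also: 100% = median luminescence of DMSO-only cell control wells on each plate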
Jurkat viability: cytotoxicity toward Jurkat T cells, primary screen, cytotoxicity control, cell-based, Jurkat E6.1, 60K MLSMR library; AID 463, 2006; inhibition, % at 4 µM; 56,000 compounds, 1.2% hits; Jurkat E6.1 viability, ATP luminescence, 48 h;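 active = inhibition above the mean inhibition of all tested compounds plus 3 SD, cut at about 28% in these data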
Ecoli WT expand: growth inhibitors of wild-type E. coli, primary screen, strain BW25113, expanded library, OD600. growth inhibition, % at 100 µM. 98,000 compounds, 0.15% hits. AID 710, 2007. OD600 absorbance;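 active = growth inhibition above about 50% at one test dose, limit read from the data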;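 also: growth measured after 20 h incubation at 37 °C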
Ecoli tolC: growth inhibitors of E. coli tolC mutant, primary screen, strain BW25113 ΔtolC::kan, 384-well | OD615 | 65,000 compounds, 2.2% hits | growth inhibition, % at 10 µM (by protocol);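 active = growth inhibition at or above a cutoff equal to the mean over every tested compound plus 3 SD, cut at about 60% in these data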;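 also: growth measured after 20 h incubation at 37 °C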
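Assay system: tolC-deleted E. coli BW25113. Medium: kanamycin-containing LB broth (50 µg/mL). Dosing: 10 µM final, single dose. Timing: bacterial growth with compound for 20 h at 37 °C. Detection: A615 absorbance measurement. Read-out basis: growth inhibition in percent.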
H69AR growth 86K: proliferation blockers of H69AR lung cancer cells, primary screen, cell-based, human, 86K library. H69AR lung tumor viability, ATP luminescence, 72 h; hits give low values. viability, % at 10 µM. 85,000 compounds, 6% hits;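 active = viability at or below 40%; inactive = viability above 40%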;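 also: multidrug resistant small cell line overexpressing MRP-1 efflux transporter; 100% = mean luminescence of untreated control wells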
The depositor's hits bear a star; / = not tested or not shown.

SMILES | Lung fibro prol | HUVEC inhibit | Jurkat viability | Ecoli WT expand | Ecoli tolC | H69AR growth 86K
CCOC(=O)N1CCN(C(=O)c2cn(CC)c3cc(N4CCN(C)CC4)c(F)cc3c2=O)CC1 | / | / | / | 100* | 16 | /
COc1ccc(N2CCn3c2nc2c3c(=O)n(CCCc3ccccc3)c(=O)n2C)c(OC)c1 | 69 | 68 | 50* | -7 | -5 | 84
Cc1cc(C)c(NC(=O)COc2ccccc2C(=O)Nc2ccc3c(c2)oc2ccccc23)c(C)c1 | 47* | 82 | / | -13 | / | 26*
c1ccc(COc2ccc(OCCCNC3CCCC3)cc2)cc1 | 76 | 59 | / | 20 | / | 40*
Cc1noc(NS(=O)(=O)c2ccc(NC(=O)COc3ccc(Cl)cc3Cl)cc2)c1C | 97 | 79 | 3 | 5 | 63* | 94
CCOC(=O)c1ccc2ncc(C(=O)OCC)c(NCc3ccco3)c2c1 | 105 | 65 | -3 | -4 | 22 | 36*
COc1cccc(C2CC(c3cccs3)=NN2C(=S)Nc2ccccc2)c1OC (centres undefined) | / | / | / | -13 | / | /
CC(O)c1nc2ccccc2n1Cc1nnc(-c2ccc(Cl)cc2)o1 (centres undefined) | / | 89 | 1 | 3 | 13 | 98
COCCn1cnc2c(c1=O)c1nc3ccccc3nc1n2/N=C/c1cccc(OC)c1OC | 96 | 67 | -7 | / | 30 | 39*
CC(C(=O)N1CCCCC1)n1sc2ccccc2c1=O (centres undefined) | 95 | 100 | 0 | 0 | -15 | 88
CCC(Sc1ccc2nnc(-c3ccc(F)cc3)n2n1)C(=O)OC (centres undefined) | 95 | 95 | -1 | 0 | -2 | 52
Cc1ccc(Cn2ccc(NC(=O)c3cc(C)on3)n2)cc1 | 103 | 98 | / | 8 | / | 95
CC1=C(C(=O)OC(C)C)C(c2cccc(F)c2)n2ncnc2N1 (centres undefined) | 96 | 98 | -3 | 7 | 16 | 92
COc1cc(-c2nc3cnccn3c2Nc2ccc(C)cc2)ccc1O | 86 | 84 | / | -4 | / | 56
CCC(O)CNc1nc(SC)nc2sc3c(c12)CCN(C)C3 (centres undefined) | 94 | 86 | / | -4 | -15 | 54
Clc1ccc(-n2nnnc2Sc2ncnc3sccc23)cc1 | 48* | 4.6* | 66* | / | 1 | 2.0*
Cn1nnnc1SCCNCc1ccncc1 | 97 | 103 | 10 | -11 | -14 | 90
COc1ccc(CCNC(=O)C2CCCN2C(=O)NC2CCCCC2)cc1OC (centres undefined) | 94 | 92 | -4 | 2 | -21 | 77
Cc1ccc(-c2nn(CC(=O)O)c(=O)c3ccccc23)cc1 | 109 | 102 | -3 | / | -1 | 85
CC(C)OC(=O)c1c(NC(=O)c2cccs2)sc2c1CCCC2 | / | 109 | -4 | -11 | 3 | 79
CCOC(=O)c1nnc(-c2ccc(C)cc2)nc1Sc1ccc(Cl)cc1 | 74 | 69 | / | -4 | / | 3.3*
COc1ccccc1-c1nnc(Sc2nc([N+](=O)[O-])nn2C)o1 | 64 | 59 | / | 3 | / | 2.8*
COC(=O)c1c(NS(=O)(=O)c2cccs2)sc2c1CCCC2 | 97 | 87 | 1 | 3 | 18 | 96
OCCN1CCN(c2ncnc3c2sc2nc(N4CCOCC4)c4c(c23)CCC4)CC1 | 87 | 80 | / | 4 | 34 | 98
COc1cccc(-c2nc(N3CCCCC3C)c3ccccc3n2)c1O (centres undefined) | 81 | 47 | / | -16 | 1 | 38*
SMILES | Lung fibro prol | HUVEC inhibit | Jurkat viability | Ecoli WT expand | Ecoli tolC | H69AR growth 86K
CCCC(=O)Nc1cc(C)c2c(=O)oc3ccccc3c2n1 | / | / | 9 | / | 19 | /
CCOC(=O)c1cc2sccc2n1CC(=O)N1c2ccccc2CC1C (centres undefined) | 69 | 12* | / | 0 | -11 | 4.7*
CCC(=O)OCCNc1cc(Sc2nc3ccccc3s2)c2nonc2c1[N+](=O)[O-] | 3.7* | 56 | / | 8 | / | 1.3*
C/C(=C1\SC(N2CCOCC2)=NC1=O)c1ccccc1 | 92 | 101 | -8 | 0 | 1 | 94
Cn1c(=O)n(CCOc2ccccc2Cl)c2ccccc21 | 97 | 91 | -3 | 13 | 20 | 86
COC(=O)c1cc(NC(=O)c2ccc(Cn3cc(Cl)cn3)o2)cc(C(=O)OC)c1 | 6.8* | 32 | 10 | -7 | 29 | 2.7*
COc1cc(CC(=O)OC2CCOC2=O)cc(OC)c1OC (centres undefined) | 99 | 98 | -4 | -5 | -19 | 93
CCn1c(SCC(=O)N2CCC(C(N)=O)(N3CCCCC3)CC2)nc2ccccc2c1=O | 90 | 81 | -6 | / | -14 | 9.0*
CCOC(=O)c1cc2c(=O)n3ccccc3nc2n(CC(C)C)c1=NC(=O)c1ccco1 | 98 | 89 | / | -12 | 26 | 54
CC(C)C1C(c2ccccc2)N(C)C(c2ccccc2)CC1(O)c1ccccc1 (centres undefined) | 83 | 61 | / | -6 | / | 20*
CCCCCCNC(=O)CC(c1ccccc1)c1cc(Br)ccc1O (centres undefined) | 94 | 11* | / | / | / | 47
Cc1cccc(-n2ncc3c(N(CCO)CCO)ncnc32)c1 | 91 | 94 | 4 | -1 | -4 | 89
O=C(Cc1sc(-c2ccccc2Cl)nc1-c1ccccc1)Nc1ccc(F)cc1 | 45* | 79 | / | -3 | / | 11*
COC(=O)CSc1nnc([C@H](Cc2ccccc2)NC(=O)OC(C)(C)C)o1 | 99 | 93 | -7 | -4 | -4 | 98
CS(=O)(=O)N1CCN(c2ccc(NC(=O)C(c3ccccc3)c3ccccc3)cc2)CC1 | 94 | 95 | / | / | / | 87
COc1ccccc1OCc1nc(C#N)c(N2CC(C)CC(C)C2)o1 (centres undefined) | 100 | 119 | -2 | -1 | 48 | 78
CCOc1ccc(-c2nnc(NC(=O)c3ccc(OCC(C)C)c(OC)c3)o2)cc1 | 54 | 19* | 1 | 9 | 100* | 29*
O=C(Nc1nc2n(n1)C(c1ccc(Cl)cc1)CC(c1ccc(Cl)cc1)N2)c1ccco1 (centres undefined) | 90 | 79 | -11 | -6 | 61* | 56
COc1ccc(-c2cc(CCCC(=O)NCCc3ccc(OC)cc3OC)no2)cc1 | 99 | 74 | 8 | 4 | 3 | 97
O=C1CCCc2c1[nH]c1ccc(Cl)cc21 | 97 | 19* | / | / | / | 107
CC[C@H](C)C(=O)O[C@H]1C[C@@H](C)C=C2C=C[C@H](C)[C@H](CC[C@@H]3C[C@@H](O)CC(=O)O3)[C@H]21 | 46* | 17* | / | / | 4 | 46
OCc1ccc(O)c2ncccc12 | 28* | 112 | / | 14 | / | 22*
COc1ccc(OC)c(-n2nnnc2SCC(=O)O)c1 | 93 | 98 | / | -1 | / | 105
C=C1CSc2nc(=O)c3c(C)c(C)sc3n21 | 100 | 96 | 0 | 8 | 9 | 86
CC1CCN(C2CC(=O)N(c3ccc(Br)cc3Br)C2=O)CC1 (centres undefined) | 102 | 89 | / | / | -1 | 81
COc1ccc(NC(=O)C2CCC(=O)N2)cc1 (centres undefined) | 97 | 93 | -10 | 7 | -16 | 96
COc1ccccc1N=c1oc2cc(O)ccc2cc1C(N)=O | / | / | 43* | 0 | 16 | /
